Measurements taken from ChEMBL document CHEMBL1142462, “Synthesis and in vitro biological evaluation of ring B abeo-sterols as novel inhibitors of Mycobacterium tuberculosis” (Bioorg Med Chem Lett, 2008).
In brackets after ≈: the same amount, converted by molar mass.

Legend:
[1] = system: Mycobacterium tuberculosis; assay: Antimycobacterial activity against Mycobacterium tuberculosis H37Rv by microplate alamar blue assay; type: functional
[2] = system: Mycobacterium tuberculosis; assay: Antimycobacterial activity against Mycobacterium tuberculosis H37Rv at 64 ug/mL by microplate alamar blue assay; type: functional
[3] = system: Mycobacterium tuberculosis; assay: Antimycobacterial activity against Mycobacterium tuberculosis H37Rv at 16 ug/mL by microplate alamar blue assay; type: functional
[4] = system: Vero; assay: Cytotoxicity against african green monkey Vero cells; type: cell-based; conditions: Chlorocebus sabaeus
Method in brief: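 Cytotoxicity tested on VERO cells (ATCC CCL-81) in parallel with the MIC work. Read-out is IC50 in μg/mL.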

[5] = system: Mycobacterium tuberculosis; assay: Antimycobacterial activity against Mycobacterium tuberculosis H37Rv at 32 ug/mL by microplate alamar blue assay; type: functional
[6] = system: Mycobacterium tuberculosis; assay: Antimycobacterial activity against Mycobacterium tuberculosis H37Rv at 4 ug/mL by microplate alamar blue assay; type: functional
[7] = Selectivity index, ratio of IC50 for against african green monkey VERO cells to MIC for Mycobacterium tuberculosis H37Rv; type: functional
[8] = system: Mycobacterium tuberculosis; assay: Antimycobacterial activity against Mycobacterium tuberculosis H37Rv at 2 ug/mL by microplate alamar blue assay; type: functional
[9] = system: Mycobacterium tuberculosis; assay: Antimycobacterial activity against Mycobacterium tuberculosis H37Rv at 8 ug/mL by microplate alamar blue assay; type: functional
[10] = system: Mycobacterium tuberculosis; assay: Antimycobacterial activity against Mycobacterium tuberculosis H37Rv at 128 ug/mL by microplate alamar blue assay; type: functional

Compound	MIC [1] [µg/mL]	inhibition at 64 µg/mL [2] [%]	inhibition at 16 µg/mL [3] [%]	IC50 [4] [µg/mL]	inhibition at 32 µg/mL [5] [%]	inhibition at 4 µg/mL [6] [%]	Selectivity Index [7]	inhibition at 2 µg/mL [8] [%]	inhibition at 8 µg/mL [9] [%]	inhibition at 128 µg/mL [10] [%]
C=C(CC[C@@H](C)[C@H]1CC[C@H]2[C@@H]3CC=C4C[C@@H](O)CC[C@]4(C)[C@H]3CC[C@]12C)C(C)C	120 (≈ 301 µM)	40	33	> 128	43	–	–	–	–	–
CC[C@@H](CC[C@@H](C)[C@H]1CC[C@H]2[C@@H]3C(C=O)=C4C[C@@H](O)CC[C@]4(C)[C@H]3CC[C@]12C)C(C)C	3.8 (≈ 8.86 µM)	99	98	26.6 (≈ 62 µM)	99	97	7	29	99	99
CC(C)C(=O)CC[C@@H](C)[C@H]1CC[C@H]2[C@@H]3C(C=O)=C4C[C@@H](O)CC[C@]4(C)[C@H]3CC[C@]12C	13.6 (≈ 32.8 µM)	100	92	43.8 (≈ 106 µM)	96	67	3.2	52	83	99
CC(C)CCC[C@@H](C)[C@H]1CC[C@H]2[C@@H]3C(C=O)=C4C[C@@H](O)CC[C@]4(C)[C@H]3CC[C@]12C	15 (≈ 37.4 µM)	99	96	> 128	99	34	>9	10	51	99
CC(C)[C@@H](C)[C@]1(C)C[C@@H]1[C@@H](C)[C@H]1CC[C@H]2[C@@H]3C(C=O)=C4C[C@@H](O)CC[C@]4(C)[C@H]3CC[C@]12C	12.7 (≈ 28.8 µM)	99	96	54.7 (≈ 124 µM)	98	33	4.3	17	81	99
CC(C)[C@@H](C)CC[C@@H](C)[C@H]1CC[C@H]2[C@@H]3CC=C4C[C@@H](O)CC[C@]4(C)[C@H]3CC[C@]12C	> 128	41	21	> 128	31	14	–	15	23	58
CC(C)[C@@H](C)CC[C@@H](C)[C@H]1CC[C@H]2[C@@H]3C(C=O)=C4C[C@@H](O)CC[C@]4(C)[C@H]3CC[C@]12C	3.9 (≈ 9.4 µM)	100	99	42.3 (≈ 102 µM)	99	94	10.8	39	97	99
CC(C)[C@@H](C)[C@]1(C)C[C@@H]1[C@@H](C)[C@H]1CC[C@H]2[C@@H]3CC=C4C[C@@H](O)CC[C@]4(C)[C@H]3CC[C@]12C	> 128	18	10	> 128	13	–	–	–	–	38
CCC(CC[C@@H](C)[C@H]1CC[C@H]2[C@@H]3CC=C4C[C@@H](O)CC[C@]4(C)[C@H]3CC[C@]12C)C(C)C (single isomer, unassigned) [BETA-SITOSTEROL]	> 128	48	32	> 128	31	8	–	-1	7	45
CC(C)CCC[C@@H](C)[C@H]1CC[C@H]2[C@@H]3CC=C4C[C@@H](O)CC[C@]4(C)[C@H]3CC[C@]12C [CHOLESTEROL]	> 128	24	33	> 128	13	–	–	–	–	57
C=C(CC[C@@H](C)[C@H]1CC[C@H]2[C@@H]3C(C=O)=C4C[C@@H](O)CC[C@]4(C)[C@H]3CC[C@]12C)C(C)C [PARGUESTEROL A]	7.8 (≈ 18.9 µM)	99	105	51 (≈ 124 µM)	99	69	6.5	52	91	99
CO[C@H]1/C=C/O[C@@]2(C)Oc3c(C)c(O)c4c(O)c(c(/C=N/N5CCN(C)CC5)c(O)c4c3C2=O)NC(=O)/C(C)=C\C=C\[C@H](C)[C@H](O)[C@@H](C)[C@@H](O)[C@@H](C)[C@H](OC(C)=O)[C@@H]1C [RIFAMPIN]	0.06 (≈ 0.0729 µM)	100	99	–	100	73	–	–	94	100
